Assay results taken from ChEMBL document CHEMBL3351677, “Design and synthesis of azaisoflavone analogs as phytoestrogen mimetics” (Eur J Med Chem, 2014).
Active and inactive are the calls of the source. The calls are words filed in the database; no cut-off is given here.

Legend:
CV-1 = experiment: Selectivity ratio of maximum activation of human ERbeta expressed in CV1 cells to maximum activation of human ERalpha expressed in CV1 cells; assay type: cell-based
Procedure, shortened: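 CV-1 cells held in phenol red-free DMEM with 5% stripped FBS for 3 days, seeded at 1.5 × 10⁵ cells/well. Next day they were co-transfected for 6 h with 30 ng hERα or hERβ plus 100 ng ERE-luciferase, with a β-galactosidase vector for normalization. Treated 24 h, then luciferase read, β-gal absorbance at 410 nm. Each subtype's activation expressed relative to maximum with 20 nM E2; at least three experiments.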

MCF7 [1] = experiment: Stimulation of growth in human MCF7 cells at 5 to 20 uM after 4 days by MTT assay; assay type: functional, cell-based
Procedure, shortened: (§1)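 MCF-7 cells kept in DMEM with 10% FBS, then held 3 days in phenol red-free DMEM with 5% charcoal-dextran stripped FBS. Seeded at 1.5 × 10³ cells/well for 24 h, then treated with samples for 4 days; 0.1 nM E2 and 100 nM ICI served as controls. MTT (5 mg/mL in PBS) was added for 2 h, formazan dissolved in DMSO and absorbance read. Three independent experiments, mean ± SD, Dunnett test.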

MCF7 [2] = experiment: Growth inhibition in human MCF7 cells at 50 to 100 uM after 4 days by MTT assay; assay type: functional, cell-based; procedure, shortened: as §1
Homo sapiens = organism: Homo sapiens; experiment: Selectivity ratio of maximum inhibition of recombinant human ERbeta to maximum inhibition of recombinant human ERalpha by competitive binding assay
Procedure, shortened: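 Competitive binding with [³H]-E2 (1 nM) for ERα and ERβ. Bound and free ligand separated by centrifugation at 12,000 × g for 2 min; supernatant radioactivity counted by liquid scintillation. Bound [³H]-E2 expressed relative to maximum receptor-bound ligand (10⁻⁷ M E2), versus 0.1% DMSO control; at least three separate experiments.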

MCF7 [3] = experiment: Growth inhibition in human MCF7 cells at 5 to 100 uM after 4 days by MTT assay; assay type: functional, cell-based; procedure, shortened: as §1
MCF7 [4] = experiment: Stimulation of growth in human MCF7 cells at 0.1 to 20 uM after 4 days by MTT assay; assay type: functional, cell-based; procedure, shortened: as §1
MCF7 [5] = experiment: Growth inhibition in human MCF7 cells at 20 to 100 uM after 4 days by MTT assay; assay type: functional, cell-based; procedure, shortened: as §1

Row | Selectivity ratio (Homo sapiens) | Structure (SMILES) | Selectivity ratio (CV-1) | Activity (MCF7 [1]) | growth inhibition (GI) (MCF7 [2]) | growth inhibition (GI) (MCF7 [3]) | Activity (MCF7 [4]) | growth inhibition (GI) (MCF7 [5])
1 | – | O=c1c(-c2ccc(O)cc2)c[nH]c2cc(O)ccc12 | 1.3 | – | – | – | – | –
2 | – | CCn1cc(-c2ccc(O)cc2)c(=O)c2ccc(O)cc21 | 2.9 | Active | Active | – | – | –
3 | 2.6 | Cn1cc(-c2ccc(O)cc2)c(=O)c2c(O)cc(O)cc21 | 1.3 | Active | Active | – | – | –
4 | 1.4 | CCCn1cc(-c2ccc(O)cc2)c(=O)c2c(O)cc(O)cc21 | 0.3 | – | – | Active | – | –
5 | 12 | O=c1c(-c2ccc(O)cc2)c[nH]c2cc(O)cc(O)c12 | 2.9 | Active | Active | – | – | –
6 | – | O=c1c(-c2ccc(O)cc2)cn(Cc2ccccc2)c2cc(O)ccc12 | 1 | – | – | Active | – | –
7 | – | CCCn1cc(-c2ccc(O)cc2)c(=O)c2ccc(O)cc21 | 1.6 | Active | Active | – | – | –
8 | – | CC(C)CCn1cc(-c2ccc(O)cc2)c(=O)c2ccc(O)cc21 | 3.4 | – | – | Active | – | –
9 | – | O=c1c(-c2ccc(O)cc2)coc2cc(O)cc(O)c12 | – | – | – | – | Active | Active
10 | – | Cn1cc(-c2ccc(O)cc2)c(=O)c2ccc(O)cc21 | 6.4 | – | – | – | – | –
11 | 1.6 | CCn1cc(-c2ccc(O)cc2)c(=O)c2c(O)cc(O)cc21 | 0.8 | Active | Active | – | – | –
12 | – | CCCn1cc(-c2ccc(O)cc2)c(=O)c2ccccc21 | 0.5 | Active | Active | – | – | –
